Assay results reported in ChEMBL document CHEMBL1255289, “In vitro antifungal activities of isavuconazole (BAL4815), voriconazole, and fluconazole against 1,007 isolates of zygomycete, Candida, Aspergillus, Fusarium, and Scedosporium species” (2008).

Tests used:
Assay type in all cases: functional
[1] = system: Aspergillus terreus; assay: Antifungal activity against Aspergillus terreus isolates after 48 hrs by CLSI M38-A procedure based assay
How it was run: (§1)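 Aspergillus isolates tested by CLSI M38-A broth microdilution at final 0.015–16 µg/ml and 35°C. Plates were read macroscopically at 48 h. The MIC was the lowest concentration producing complete inhibition of growth (MIC-0).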

[2] = system: Absidia; assay: Antifungal activity against Absidia isolates assessed as lowest compound concentration that produced complete inhibition of microbial growth after 24 hrs by CLSI M38-A procedure based assay
How it was run: (§2)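 Zygomycete isolates subcultured on potato dextrose or Sabouraud agar, then tested by CLSI M38-A broth microdilution. Drugs were serially diluted in plates at final 0.015–16 µg/ml and incubated at 35°C. Plates were read by eye at 24 h. MIC-0 was the lowest concentration giving complete growth inhibition.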

[3] = system: Aspergillus sp.; assay: Antifungal activity against Aspergillus sp. isolates after 48 hrs by CLSI M38-A procedure based assay; how it was run: as §1
[4] = system: Absidia; assay: Antifungal activity against Absidia isolates assessed as lowest compound concentration that produced slight growth or approximately 25% of that of growth control after 24 hrs by CLSI M38-A procedure based assay
How it was run: (§3)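 Clinical isolates were kept at –70°C as spore suspensions in sterile water and subcultured on potato dextrose or Sabouraud agar before testing. Broth microdilution used DMSO stocks in trays stored at –70°C, with final drug 0.015–16 µg/ml.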

[5] = system: Nakaseomyces glabratus; assay: Antifungal activity against Candida glabrata isolates by Etest
How it was run: (§4)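 Etest on RPMI agar with 2% glucose, swab-inoculated with the microdilution spore or yeast suspension taken before its 50-fold dilution. Plates were incubated at 35°C and read at 48 h. The MIC was the ellipse–scale intercept, raised to the next twofold dilution step.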

[6] = system: Candida albicans; assay: Antifungal activity against Candida albicans isolates after 48 hrs by CLSI M27-A2 procedure based assay
How it was run: (§5)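 Candida isolates tested by CLSI M27-A2 broth microdilution at final 0.015–16 µg/ml, or 0.125–128 µg/ml for the comparator azole. Incubation was at 35°C with a visual read at 48 h. MIC-2 was the lowest concentration giving a prominent turbidity drop, about 50% growth inhibition.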

[7] = system: Nakaseomyces glabratus; assay: Antifungal activity against Candida glabrata isolates after 48 hrs by CLSI M27-A2 procedure based assay; how it was run: as §5
[8] = system: Scedosporium apiospermum; assay: Antifungal activity against Scedosporium apiospermum isolates by Etest; how it was run: as §4
[9] = system: Mucor; assay: Antifungal activity against Mucor isolates assessed as lowest compound concentration that produced complete inhibition of microbial growth after 24 hrs by CLSI M38-A procedure based assay; how it was run: as §2
[10] = system: Absidia; assay: Antifungal activity against Absidia isolates by Etest
How it was run: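 Etest. The spore inoculum used for microdilution, taken before the 50-fold dilution, was swabbed onto RPMI agar with 2% glucose, strips applied, and plates held at 35°C and read at 24 h. The MIC was where the inhibition ellipse met the strip scale, rounded up to the next twofold dilution.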

[11] = system: Fusarium; assay: Antifungal activity against Fusarium sp. isolates assessed as lowest compound concentration that produced slight growth or approximately 25% of that of growth control after 24 hrs by CLSI M38-A procedure based assay
[12] = system: Candida tropicalis; assay: Antifungal activity against Candida tropicalis isolates by Etest; how it was run: as §4
[13] = system: Lomentospora prolificans; assay: Antifungal activity against Scedosporium prolificans isolates assessed as lowest compound concentration that produced complete inhibition of microbial growth after 24 hrs by CLSI M38-A procedure based assay
[14] = system: Mucor; assay: Antifungal activity against Mucor isolates assessed as lowest compound concentration that produced slight growth or approximately 25% of that of growth control after 24 hrs by CLSI M38-A procedure based assay; how it was run: as §3
[15] = system: Scedosporium apiospermum; assay: Antifungal activity against Scedosporium apiospermum isolates assessed as lowest compound concentration that produced complete inhibition of microbial growth after 24 hrs by CLSI M38-A procedure based assay
[16] = system: Aspergillus niger; assay: Antifungal activity against Aspergillus niger isolates by Etest; how it was run: as §4
[17] = system: Rhizopus; assay: Antifungal activity against Rhizopus isolates assessed as lowest compound concentration that produced complete inhibition of microbial growth after 24 hrs by CLSI M38-A procedure based assay; how it was run: as §2
[18] = system: Aspergillus terreus; assay: Antifungal activity against Aspergillus terreus isolates by Etest; how it was run: as §4
[19] = system: Fusarium; assay: Antifungal activity against Fusarium sp. isolates assessed as lowest compound concentration that produced complete inhibition of microbial growth after 24 hrs by CLSI M38-A procedure based assay
[20] = system: Syncephalastrum; assay: Antifungal activity against Syncephalastrum isolates assessed as lowest compound concentration that produced slight growth or approximately 25% of that of growth control after 24 hrs by CLSI M38-A procedure based assay; how it was run: as §3

C[C@@H](c1nc(-c2ccc(C#N)cc2)cs1)[C@](O)(Cn1cncn1)c1cc(F)ccc1F [ISAVUCONAZOLE]
0.38 µg/mL: MIC90 [5] | MIC50 [18]
0.25 µg/mL: MFC ([1]; Aspergillus terreus, 48 h) | MFC [3] | MIC [3] | MIC50 ([7]; Nakaseomyces glabratus, 48 h) | MIC [10]
8 µg/mL: MFC50 [9] | MIC90 [14] | MFC50 [15]
4 µg/mL: MFC [2] | MIC50 ([15]; Scedosporium apiospermum, 24 h) | MIC90 ([15]; Scedosporium apiospermum, 24 h) | MFC50 [17] | MFC ([19]; Fusarium, 24 h)
> 32 µg/mL: MIC [8]
1 µg/mL: MFC50 [1] | MFC90 [1] | MIC50 ([1]; Aspergillus terreus, 48 h) | MIC90 ([1]; Aspergillus terreus, 48 h) | MIC [2] | MIC90 ([7]; Nakaseomyces glabratus, 48 h) | MIC50 [14] | MFC ([17]; Rhizopus, 24 h) | MIC ([17]; Rhizopus, 24 h) | MIC50 ([17]; Rhizopus, 24 h)
16 µg/mL: MFC50 [7] | MIC90 ([9]; Mucor, 24 h) | MIC50 [11] | MIC90 ([17]; Rhizopus, 24 h) | MIC50 ([19]; Fusarium, 24 h)
0.5 µg/mL: MIC [4] | MIC50 [16] | MIC90 [18]
0.125 µg/mL: MIC90 [12] | MIC [20]
0.75 µg/mL: MIC90 [16]
0.003 µg/mL: MIC [12]
< 0.015 µg/mL: MIC90 ([6]; Candida albicans, 48 h)
0.094 µg/mL: MIC50 [5] | MIC [16]
0.03 µg/mL: MFC ([6]; Candida albicans, 48 h) | MIC50 ([6]; Candida albicans, 48 h) | MFC ([7]; Nakaseomyces glabratus, 48 h)
0.015 µg/mL: MIC50 [12]
>16 µg/mL: MFC50 [6] | MFC90 [6] | MFC90 [7] | MFC90 [9] | MFC50 [13] | MFC90 [13] | MFC90 [15] | MFC90 [17] | MFC50 [19]
2 µg/mL: MFC ([9]; Mucor, 24 h) | MIC50 ([9]; Mucor, 24 h) | MFC ([15]; Scedosporium apiospermum, 24 h)
> 16 µg/mL: MIC90 [11] | MFC ([13]; Lomentospora prolificans, 24 h) | MIC ([13]; Lomentospora prolificans, 24 h) | MIC90 ([19]; Fusarium, 24 h)
